Reference: ChEMBL document CHEMBL4229550, “An antimycobacterial pleuromutilin analogue effective against dormant bacilli” (Bioorg Med Chem, 2018)
Values after ≈ are worked out from the molar mass of the structure shown. Active and inactive are the calls of the source. No cut-off for these calls is given here.

Tests used:
Staphylococcus aureus [1] = test: Antibacterial activity against Staphylococcus aureus incubated for 24 hrs under aerobic condition by MABA; assay type: functional; conditions: read-out: MIC100
Outline: (§1)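 Resazurin was then added from a 0.08% stock for 1 h. MIC100 was the lowest concentration where the dye stayed blue (pink means growth). Absorbance was also read at 570 and 600 nm.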

[2] = tested on: Mycobacterium tuberculosis; test: Antibacterial activity against Mycobacterium tuberculosis; assay type: functional; conditions: read-out: MIC100
Outline: (§2)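 Mtb H37Rv grown in 7H9/OADC at 37 °C with shaking to OD600 0.5. The 0.5-OD culture is exposed aerobically to serial dilutions for 15 days at 37 °C. Resazurin (0.02% stock) is then added for 4 h at 37 °C with shaking.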

Vero = test: Cytotoxicity against African green monkey Vero cells assessed as reduction in cell viability after 72 hrs by MTT assay; assay type: cell-based; conditions: Chlorocebus sabaeus
Outline: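 Vero cells were grown in complete EMEM with 10% FBS and exposed for 72 h to 0.78–200 µg/mL. The medium was then swapped for phenol-red-free EMEM and MTT was added. Formazan absorbance was read at 570 nm to give IC50.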

[3] = Selectivity index, ratio of IC50 for African green monkey Vero cells to MIC100 for replicating Mycobacterium tuberculosis H37Rv by MABA; assay type: toxicity; conditions: read-out: Selectivity Index
Outline: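 Vero cells are cultured in EMEM with 10% FBS and exposed for 72 h to 0.78–200 µg/mL. Medium is switched to phenol-red-free EMEM, MTT is added, and formazan is read at 570 nm to give IC50. The selectivity index is Vero IC50 divided by the MABA MIC.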

Escherichia coli [4] = test: Inhibition of protein translation/transcription in Escherichia coli S30 cell extract at 0.1 ug/ml using circular DNA with pBESTluc after 60 mins by luciferase reporter gene assay; assay type: functional
Outline: (§3)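 Coupled transcription/translation used E. coli S30 extract, amino acid mix and premix, with the pBESTluc template carrying firefly luciferase under the tac promoter. Compounds were added in DMSO and reactions were started with DNA. Incubation was 60 min at 37 °C, stopped on ice, and luciferase was read after adding assay substrate.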

Escherichia coli [5] = test: Inhibition of protein translation/transcription in Escherichia coli S30 cell extract at 0.5 ug/ml using circular DNA with pBESTluc after 60 mins by luciferase reporter gene assay; assay type: functional; outline: as §3
Erythrocyte = test: Hemolytic activity in sheep erythrocytes after 2 hrs; assay type: ADME, cell-based; conditions: Ovis aries
Outline: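 Washed heparinized sheep erythrocytes at 3% in buffer pH 7.4 were treated with 2–200 µg/mL for 2 h at 37 °C with gentle shaking. Triton X-100 (0.01–1%) was the positive control and PEG:H2O diluent the negative control. Released hemoglobin was read at OD540 and % hemolysis calculated against both controls.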

[6] = Metabolic stability in Sprague-Dawley rat liver microsomes at 500 ng/ml preincubated for 5 mins followed by NADPH addition […] by C-MS/MS analysis; assay type: ADME, microsome; conditions: 10 min
[7] = tested on: Mycobacterium tuberculosis; test: Bactericidal activity against replicating Mycobacterium tuberculosis H37Rv incubated for 15 days under aerobic condition by MABA; assay type: functional; conditions: 360 h; outline: as §2
[8] = tested on: Mycolicibacterium smegmatis; test: Antibacterial activity against Mycobacterium smegmatis ATCC 607 incubated for 48 hrs under aerobic condition by MABA; assay type: functional; conditions: ATCC 607, 48 h, read-out: MIC100
Outline: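 Mid-log culture at OD 0.5 was incubated with serial dilutions aerobically at 37 °C for 48 h. Resazurin was then added from a 0.08% stock for 1 h. MIC100 was the lowest concentration that stayed blue; absorbance was also read at 570/600 nm.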

[9] = tested on: Mycolicibacterium smegmatis; test: Bactericidal activity against Mycobacterium smegmatis ATCC 607 incubated for 48 hrs under aerobic condition by MABA; assay type: functional; conditions: ATCC 607, 48 h
Staphylococcus aureus [10] = test: Bactericidal activity against Staphylococcus aureus incubated for 24 hrs under aerobic condition by MABA; assay type: functional
Staphylococcus aureus [11] = test: Antibacterial activity against Staphylococcus aureus ATCC 25923 incubated for 24 hrs under aerobic condition by MABA; assay type: functional; conditions: ATCC 25923, 24 h, read-out: MIC100
Outline: (§4)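 Mid-log cultures at OD 0.5 were exposed to serial dilutions under aerobic conditions at 37 °C for 24 h. Resazurin was then added from a 0.08% stock for 1 h. MIC100 was the lowest concentration where the dye stayed blue (pink means growth). Absorbance was also read at 570 and 600 nm.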

Staphylococcus aureus [12] = test: Bactericidal activity against Staphylococcus aureus ATCC 25923 incubated for 24 hrs under aerobic condition by MABA; assay type: functional; conditions: ATCC 25923, 24 h
Staphylococcus aureus [13] = test: Antibacterial activity against Staphylococcus aureus BAA 2094 incubated for 24 hrs under aerobic condition by MABA; assay type: functional; conditions: BAA 2094, 24 h, read-out: MIC100; outline: as §1
Staphylococcus aureus [14] = test: Bactericidal activity against Staphylococcus aureus BAA 2094 incubated for 24 hrs under aerobic condition by MABA; assay type: functional; conditions: BAA 2094, 24 h
Staphylococcus aureus [15] = test: Antibacterial activity against Staphylococcus aureus BAA 1683 incubated for 24 hrs under aerobic condition by MABA; assay type: functional; conditions: BAA 1683, 24 h, read-out: MIC100; outline: as §4
Staphylococcus aureus [16] = test: Bactericidal activity against Staphylococcus aureus BAA 1683 incubated for 24 hrs under aerobic condition by MABA; assay type: functional; conditions: BAA 1683, 24 h
Staphylococcus aureus [17] = test: Antibacterial activity against Staphylococcus aureus BAA 44 incubated for 24 hrs under aerobic condition by MABA; assay type: functional; conditions: BAA 44, 24 h, read-out: MIC100; outline: as §4
Staphylococcus aureus [18] = test: Bactericidal activity against Staphylococcus aureus BAA 44 incubated for 24 hrs under aerobic condition by MABA; assay type: functional; conditions: BAA 44, 24 h
Enterococcus faecalis [19] = test: Antibacterial activity against Enterococcus faecalis ATCC 349 incubated for 24 hrs under aerobic condition by MABA; assay type: functional; conditions: ATCC 349, 24 h, read-out: MIC100; outline: as §4
Enterococcus faecalis [20] = test: Bactericidal activity against Enterococcus faecalis ATCC 349 incubated for 24 hrs under aerobic condition by MABA; assay type: functional; conditions: ATCC 349, 24 h
Enterococcus faecalis [21] = test: Antibacterial activity against Enterococcus faecalis ATCC 19433 incubated for 24 hrs under aerobic condition by MABA; assay type: functional; conditions: ATCC 19433, 24 h, read-out: MIC100; outline: as §4
Enterococcus faecalis [22] = test: Bactericidal activity against Enterococcus faecalis ATCC 19433 incubated for 24 hrs under aerobic condition by MABA; assay type: functional; conditions: ATCC 19433, 24 h
Clostridioides difficile = test: Bactericidal activity against Clostridium difficile ATCC 700057 incubated for 24 hrs […] by MABA; assay type: functional; conditions: ATCC 700057, 24 h
Streptococcus pneumoniae [23] = test: Antibacterial activity against Streptococcus pneumoniae ATCC 6301 incubated for 24 hrs under aerobic condition by MABA; assay type: functional; conditions: ATCC 6301, 24 h, read-out: MIC100; outline: as §4
Streptococcus pneumoniae [24] = test: Bactericidal activity against Streptococcus pneumoniae ATCC 6301 incubated for 24 hrs under aerobic condition by MABA; assay type: functional; conditions: ATCC 6301, 24 h
Klebsiella pneumoniae [25] = test: Antibacterial activity against Klebsiella pneumoniae ATCC 12019 incubated for 24 hrs under aerobic condition by MABA; assay type: functional; conditions: ATCC 12019, 24 h, read-out: MIC100; outline: as §4
Klebsiella pneumoniae [26] = test: Bactericidal activity against Klebsiella pneumoniae ATCC 12019 incubated for 24 hrs under aerobic condition by MABA; assay type: functional; conditions: ATCC 12019, 24 h
Acinetobacter baumannii [27] = test: Antibacterial activity against Acinetobacter baumannii ATCC 19606 incubated for 24 hrs under aerobic condition by MABA; assay type: functional; conditions: ATCC 19606 = CIP 70.34 = JCM 6841, 24 h, read-out: MIC100; outline: as §4
Acinetobacter baumannii [28] = test: Bactericidal activity against Acinetobacter baumannii ATCC 19606 incubated for 24 hrs under aerobic condition by MABA; assay type: functional; conditions: ATCC 19606 = CIP 70.34 = JCM 6841, 24 h
Escherichia coli [29] = test: Antibacterial activity against Escherichia coli ATCC 10798 incubated for 24 hrs under aerobic condition by MABA; assay type: functional; conditions: ATCC 10798, 24 h, read-out: MIC100; outline: as §4
Escherichia coli [30] = test: Bactericidal activity against Escherichia coli ATCC 10798 incubated for 24 hrs under aerobic condition by MABA; assay type: functional; conditions: ATCC 10798, 24 h
Streptococcus salivarius [31] = test: Antibacterial activity against Streptococcus salivarius […] incubated for 24 hrs under aerobic condition by MABA; assay type: functional; conditions: read-out: MIC100; outline: as §1
Streptococcus salivarius [32] = test: Bactericidal activity against Streptococcus salivarius ATCC 6301 incubated for 24 hrs under aerobic condition by MABA; assay type: functional; conditions: ATCC 6301, 24 h
Bacillus subtilis [33] = test: Antibacterial activity against Bacillus subtilis ATCC 6051 incubated for 24 hrs under aerobic condition by MABA; assay type: functional; conditions: ATCC 6051, 24 h, read-out: MIC100; outline: as §4
Bacillus subtilis [34] = test: Bactericidal activity against Bacillus subtilis ATCC 6051 incubated for 24 hrs under aerobic condition by MABA; assay type: functional; conditions: ATCC 6051, 24 h
[35] = tested on: Mycobacterium tuberculosis; test: Bactericidal activity against Mycobacterium tuberculosis H37Rv at 2 times MIC measured every 24 hrs up to 12 days by time kill assay relative to control; assay type: functional
Outline: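 Mid-log H37Rv (OD 0.5) is diluted to OD 0.25 and exposed at MIC, 2×MIC or 4×MIC. Every 24 h cultures are diluted 10- to 10,000-fold and plated on 7H10/OADC agar. Plates are incubated 15 days at 37 °C before colony counts.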

C=C[C@]1(C)C[C@@H](OC(=O)CSC(C)(C)CNC(=O)[C@H](N)CC(C)C)[C@]2(C)[C@H](C)CC[C@]3(CCC(=O)[C@H]32)[C@@H](C)[C@@H]1O
MIC (Staphylococcus aureus [1]): 0.4 µg/mL (≈ 0.691 µM)
MIC [2]: < 6.25 µg/mL
IC50 (Vero): 25 µg/mL (≈ 43.2 µM)
selectivity ratio [3]: 16
inhibition (Escherichia coli [4]): Active
inhibition (Escherichia coli [5]): Active
IC50 (Erythrocyte): > 200 µM
Stability [6]: Unstable
MBC [7]: 1.46 µg/mL (≈ 2.52 µM)
MIC [8]: 6.25 µg/mL (≈ 10.8 µM)
MBC [9]: > 25 µg/mL
MBC (Staphylococcus aureus [10]): 0.8 µg/mL (≈ 1.38 µM)
MIC (Staphylococcus aureus [11]): > 25 µg/mL
MBC (Staphylococcus aureus [12]): > 25 µg/mL
MIC (Staphylococcus aureus [13]): > 25 µg/mL
MBC (Staphylococcus aureus [14]): > 25 µg/mL
MIC (Staphylococcus aureus [15]): > 25 µg/mL
MBC (Staphylococcus aureus [16]): > 25 µg/mL
MIC (Staphylococcus aureus [17]): > 25 µg/mL
MBC (Staphylococcus aureus [18]): > 25 µg/mL
MIC (Enterococcus faecalis [19]): > 25 µg/mL
MBC (Enterococcus faecalis [20]): > 25 µg/mL
MIC (Enterococcus faecalis [21]): 12.5 µg/mL (≈ 21.6 µM)
MBC (Enterococcus faecalis [22]): 25 µg/mL (≈ 43.2 µM)
MBC (Clostridioides difficile): 1.56 µg/mL (≈ 2.69 µM)
MIC (Streptococcus pneumoniae [23]): 25 µg/mL (≈ 43.2 µM)
MBC (Streptococcus pneumoniae [24]): > 25 µg/mL
MIC (Klebsiella pneumoniae [25]): 25 µg/mL (≈ 43.2 µM)
MBC (Klebsiella pneumoniae [26]): > 25 µg/mL
MIC (Acinetobacter baumannii [27]): 12.5 µg/mL (≈ 21.6 µM)
MBC (Acinetobacter baumannii [28]): 25 µg/mL (≈ 43.2 µM)
MIC (Escherichia coli [29]): 12.5 µg/mL (≈ 21.6 µM)
MBC (Escherichia coli [30]): > 25 µg/mL
MIC (Streptococcus salivarius [31]): 6.25 µg/mL (≈ 10.8 µM)
MBC (Streptococcus salivarius [32]): > 25 µg/mL
MIC (Bacillus subtilis [33]): 12.5 µg/mL (≈ 21.6 µM)
MBC (Bacillus subtilis [34]): 25 µg/mL (≈ 43.2 µM)
Activity [35]: 100%
